Experimental data taken from ChEMBL document CHEMBL4011629, “New Disubstituted Quindoline Derivatives Inhibiting Burkitt's Lymphoma Cell Proliferation by Impeding c-MYC Transcription” (J Med Chem, 2017).
Active and inactive are the calls of the source. No cut-off for these calls is given here.

Legend:
[1] = Stabilization of c-Myc Pu27 G-quadruplex DNA (unknown origin) assessed as induction of parallel G-quadruplex formation in absence of K+ ions by CD spectroscopic analysis
Outline: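 CD spectra: Pu27 at 5 μM in 10 mM Tris-HCl pH 7.4 without or with 100 mM KCl, annealed 95 °C 5 min, slow-cooled, kept at 4 °C overnight, with ligand. Scanned 230–400 in a 4 mm quartz cuvette, 1 nm bandwidth and step, 0.5 s/point; buffer baseline subtracted.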

[2] = Stabilization of c-Myc Pu27 G-quadruplex DNA (unknown origin) assessed as induction of parallel G-quadruplex formation in absence of K+ ions by CD spectroscopic analysis
[3] = Binding affinity to 5'-FAM labeled duplex DNA (unknown origin) by MST analysis
Outline: (§1)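 The DNA was annealed at 95 °C for 5 min, slowly cooled and held at 4 °C overnight. Ligand was run as a 12-point series, 0–20 μM for Pu27 and up to 200 μM for duplex. MST was measured, and KD was fitted to a Hill model from three replicates.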

[4] = Stabilization of 5'-FAM/3'-TAMRA labeled c-Myc Pu22 G-quadruplex DNA (unknown origin) assessed as change in melting temperature at 2 uM by FRET assay
Outline: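 FRET melting of FAM/TAMRA-labelled FPu22T (0.2 μM) in 10 mM Tris-HCl pH 7.4 with 2 mM KCl, ligand 2 μM, in a real-time PCR machine. Excitation 470 nm, emission 530 nm, read every 1 °C from 37 to 99 °C after 30 s hold at each step; ΔTm versus probe alone.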

[5] = Binding affinity to 5'-FAM labeled c-Myc Pu27 G-quadruplex DNA (unknown origin) in presence of K+ ions by MST analysis; outline: as §1
[6] = system: Raji; assay: Antiproliferative activity against human Raji cells after 48 hrs by MTT assay; type: functional, cell-based
Outline: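 RAJI cells were seeded at 5 × 10^3 cells per well and treated for 48 h, with a DMSO-matched control. MTT at 0.5 mg/mL was added for 4 h at 37 °C, followed by overnight lysis at 37 °C and absorbance at 570 nm. Each assay was done in triplicate. IC50 came from the dose-dependent percentage survival versus the control.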

[7] = Selectivity ratio of Kd for 5'-FAM labeled duplex DNA (unknown origin) to Kd for 5'-FAM labeled c-Myc Pu27 G-quadruplex DNA (unknown origin)
Outline: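 MST binding: FAM-Pu27 or FAM-duplex oligo at 10 μM in 10 mM Tris-HCl pH 7.4 with 150 mM KCl, annealed 95 °C 5 min, slow-cooled, held 4 °C overnight. Ligand titrated as a 12-point series, 0–20 μM for G4 or up to 200 μM for duplex. KD fitted with Hill model; three replicates.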

[8] = organism: Homo sapiens; assay: Effect on c-Myc DNA translocated chromosome product in human CA46 cells assessed as decrease in amplification of exon-2 at 1 uM after 12 hrs by RT-PCR method; type: cell-based
Outline: (§2)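 Cells treated 12 h with compound at various concentrations, untreated cells as control. Total RNA (2 μg) reverse-transcribed with oligo dT18 and M-MLV (42 °C 1 h). c-MYC exons 1 and 2, NM23-H2 and β-actin amplified by real-time PCR, products checked on 1% agarose gel. Three independent repeats, mean ± SEM, two-tailed unpaired t test versus untreated.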

[9] = organism: Homo sapiens; assay: Stabilization of c-Myc G-quadruplex DNA in human CA46 cells assessed as decrease in amplification of exon-1 at 1 uM after 12 hrs by RT-PCR method; type: cell-based; outline: as §2
[10] = organism: Homo sapiens; assay: Effect on c-Myc DNA translocated chromosome product in human Raji cells assessed as decrease in amplification of exon-2 at 1 uM after 12 hrs by RT-PCR method; type: cell-based; outline: as §2
[11] = organism: Homo sapiens; assay: Stabilization of c-Myc G-quadruplex DNA in human Raji cells assessed as decrease in amplification of exon-1 at 1 uM after 12 hrs by RT-PCR method; type: cell-based; outline: as §2
[12] = Inhibition of NM23-H2 binding to 5'-FAM labeled c-Myc Pu27 G-quadruplex DNA (unknown origin) at 10 uM preincubated for 1 hr followed by NM23-H2 addition by electrophoretic mobility shift assay relative to control
Outline: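 Annealed labeled Pu27 (1.5 μM) preincubated 1 h at 25 °C with 10 μM ligand or 5% DMSO. Recombinant His-tagged NM23-H2 (0.5 μM, E. coli BL21, nickel-purified) then added for 1 h at 37 °C. Complexes resolved on 5% native polyacrylamide gel in 0.5× TBE at 4 °C. Inhibition taken as loss of complex band intensity versus no-compound band set at 100%. Run three times.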

C[n+]1c2ccccc2c(NCCN2CCCCC2)c2oc3ccc(OCC(=O)NCCN4CCCCC4)cc3c21
Activity [1]: Active | Activity [2]: Active | Activity [3]: Active | ΔTm [4]: 30 °C | Activity [5]: Active

CCN(CC)CCNC(=O)COc1ccc2oc3c(NCCN(CC)CC)c4ccccc4nc3c2c1
Activity [1]: Active | IC50 [6]: 1000 to 4000 nM | Activity [2]: Active | Selectivity ratio [7]: 2.9 to 9.7 | ΔTm [4]: 13.5 to 36.7 °C | Activity [5]: Active

CN1CCN(CCNC(=O)COc2ccc3oc4c(NCCN5CCN(C)CC5)c5ccccc5[n+](C)c4c3c2)CC1
Activity [1]: Active | Activity [2]: Active | Activity [3]: Active | ΔTm [4]: 13.5 to 36.7 °C | Activity [5]: Active

CN(C)CCCNc1c2ccccc2nc2c1[nH]c1ccccc12
Activity [8]: Active | Activity [9]: Active | Activity [10]: Active | Activity [11]: Active | inhibition [12]: Active | Selectivity ratio [7]: 1.02 | Activity [4]: Active | Kd [5]: 7800 nM

CCN(CC)CCCNC(=O)COc1ccc2oc3c(NCCCN(CC)CC)c4ccccc4nc3c2c1
Activity [1]: Active | IC50 [6]: 1000 to 4000 nM | Activity [2]: Active | Selectivity ratio [7]: 2.9 to 9.7 | ΔTm [4]: 13.5 to 36.7 °C | Activity [5]: Active

C[n+]1c2ccccc2c(NCCCN2CCCCC2)c2oc3ccc(OCC(=O)NCCCN4CCCCC4)cc3c21
Activity [1]: Active | Activity [2]: Active | Activity [3]: Active | ΔTm [4]: 35.2 °C | Activity [5]: Active

CN(C)CCCNC(=O)COc1ccc2oc3c(NCCCN(C)C)c4ccccc4[n+](C)c3c2c1
Activity [1]: Active | Activity [2]: Active | Activity [3]: Active | ΔTm [4]: 35.6 °C | Activity [5]: Active

C[n+]1c2ccccc2c(NCCCN2CCOCC2)c2oc3ccc(OCC(=O)NCCCN4CCOCC4)cc3c21
Activity [1]: Active | Activity [2]: Active | Activity [3]: Active | ΔTm [4]: 36.1 °C | Activity [5]: Active

O=C(COc1ccc2oc3c(NCCN4CCCCC4)c4ccccc4nc3c2c1)NCCN1CCCCC1
Activity [1]: Active | IC50 [6]: 1000 to 4000 nM | Activity [2]: Active | Selectivity ratio [7]: 2.9 to 9.7 | ΔTm [4]: 13.5 to 36.7 °C | Activity [5]: Active

CN(C)CCNC(=O)COc1ccc2oc3c(NCCN(C)C)c4ccccc4nc3c2c1
Activity [1]: Active | IC50 [6]: 1000 to 4000 nM | Activity [2]: Active | Selectivity ratio [7]: 2.9 to 9.7 | ΔTm [4]: 13.5 to 36.7 °C | Activity [5]: Active

CCN(CC)CCCNC(=O)COc1ccc2oc3c(NCCCN(CC)CC)c4ccccc4[n+](C)c3c2c1
Activity [1]: Active | Activity [2]: Active | Activity [3]: Active | ΔTm [4]: 13.5 to 36.7 °C | Kd [5]: 700 nM

C[n+]1c2ccccc2c(NCCN2CCOCC2)c2oc3ccc(OCC(=O)NCCN4CCOCC4)cc3c21
Activity [1]: Active | Activity [2]: Active | Activity [3]: Active | ΔTm [4]: 28.4 °C | Activity [5]: Active

CN(C)CCCNc1c2ccccc2[n+](C)c2c1oc1ccc(OCC3CC[N+](C)(C)CC3)cc12
Activity [1]: Active | Activity [2]: Active | Activity [3]: Active | ΔTm [4]: 33.1 to 36.7 °C | Activity [5]: Active

CN(C)CCNc1c2ccccc2[n+](C)c2c1oc1ccc(OCC[N+](C)(C)C)cc12
Activity [1]: Active | Activity [2]: Active | Activity [3]: Active | ΔTm [4]: 33.1 to 36.7 °C | Activity [5]: Active

CN(C)CCCNc1c2ccccc2nc2c1oc1c(OCCCN(C)C)cccc12
Activity [1]: Active | IC50 [6]: 1000 to 4000 nM | Activity [2]: Active | Selectivity ratio [7]: 2.5 to 10.1 | ΔTm [4]: 13.5 °C | Kd [5]: 1300 to 4900 nM

CN(C)CCCNc1c2ccccc2nc2c1oc1c(OCCN(C)C)cccc12
Activity [1]: Active | IC50 [6]: 1000 to 4000 nM | Activity [2]: Active | Selectivity ratio [7]: 2.5 to 10.1 | ΔTm [4]: 18.6 °C | Kd [5]: 1300 to 4900 nM

CN(C)CCCNc1c2ccccc2nc2c1oc1ccc(OCCN(C)C)cc12
Activity [1]: Active | IC50 [6]: 1000 to 4000 nM | Activity [2]: Active | Selectivity ratio [7]: 2.5 to 10.1 | ΔTm [4]: 22.1 to 25.2 °C | Kd [5]: 1300 to 4900 nM

CN(C)CCCNc1c2ccccc2[n+](C)c2c1oc1ccc(OCC[N+](C)(C)C)cc12
Activity [1]: Active | Activity [2]: Active | Activity [3]: Active | ΔTm [4]: 33.1 to 36.7 °C | Activity [5]: Active

CN(C)CCCNc1c2ccccc2[n+](C)c2c1oc1ccc(OCCC[N+](C)(C)C)cc12
Activity [1]: Active | Activity [2]: Active | Activity [3]: Active | ΔTm [4]: 33.1 to 36.7 °C | Activity [5]: Active

CN(C)CCCCNC(=O)COc1ccc2oc3c(NCCCCN(C)C)c4ccccc4[n+](C)c3c2c1
Activity [1]: Active | Activity [2]: Active | Activity [3]: Active | ΔTm [4]: 13.5 to 36.7 °C | Activity [5]: Active

CN(C)CCCNc1c2ccccc2nc2c1oc1ccc(OCCCN(C)C)cc12
Activity [1]: Active | IC50 [6]: 1000 to 4000 nM | Activity [2]: Active | Selectivity ratio [7]: 2.5 to 10.1 | ΔTm [4]: 22.1 to 25.2 °C | Kd [5]: 1300 to 4900 nM

CN(C)CCNc1c2ccccc2nc2c1oc1ccc(OCCN(C)C)cc12
Activity [1]: Active | IC50 [6]: 1000 to 4000 nM | Activity [2]: Active | Selectivity ratio [7]: 2.5 to 10.1 | ΔTm [4]: 13.5 to 36.7 °C | Kd [5]: 1300 to 4900 nM

CN(C)CCCNc1c2ccccc2nc2c1oc1cc(OCCN(C)C)ccc12
Activity [1]: Active | IC50 [6]: 1000 to 4000 nM | Activity [2]: Active | Selectivity ratio [7]: 2.5 to 10.1 | ΔTm [4]: 22.1 to 25.2 °C | Kd [5]: 1300 to 4900 nM

CN(C)CCCNC(=O)COc1ccc2oc3c(NCCCN(C)C)c4ccccc4nc3c2c1
Activity [1]: Active | IC50 [6]: 1000 to 4000 nM | Activity [2]: Active | Selectivity ratio [7]: 2.9 to 9.7 | ΔTm [4]: 21.2 °C | Activity [5]: Active

CN(C)CCNC(=O)COc1ccc2oc3c(NCCN(C)C)c4ccccc4[n+](C)c3c2c1
Activity [1]: Active | Activity [2]: Active | Activity [3]: Active | ΔTm [4]: 13.5 to 36.7 °C | Activity [5]: Active

CCN(CC)CCNC(=O)COc1ccc2oc3c(NCCN(CC)CC)c4ccccc4[n+](C)c3c2c1
Activity [1]: Active | Activity [2]: Active | Activity [3]: Active | ΔTm [4]: 13.5 to 36.7 °C | Kd [5]: 800 nM

CN(C)CCCNc1c2ccccc2nc2c1oc1cc(OCCCN(C)C)ccc12
Activity [1]: Active | IC50 [6]: 1000 to 4000 nM | Activity [2]: Active | Selectivity ratio [7]: 2.5 to 10.1 | ΔTm [4]: 22.1 to 25.2 °C | Kd [5]: 1300 to 4900 nM
